Laboratory results taken from article PMC5866228 (Journal of natural products, 2018).
“And” between values parts separate entries of the source, which are not always exact repeats. Identical values can stand only once. “Also recorded” adds a separate entry of the source.

How the values were obtained:
[1] = molecular target: T1, purified porcine brain tubulin (Sus scrofa, UniProt P02554); test: Tubulin polymerization, turbidimetric at 340 nm; format: biochemical; settings: 5 μM compound, tubulin 2 mg/mL, 37°C
Summary of the method: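 Test compound at 5 μM, a reference taccalonolide at 5−20 μM, or vehicle (1% EtOH). Samples were prepared on ice, then warmed to 37 °C to start polymerization. Rate and extent were followed turbidimetrically at 340 nm.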

[2] = test system: NCI/ADR-RES drug-resistant xenograft; format: in vivo; settings: for days with statistically significant effects vs paclitaxel-treated tumors / tumor growth following the first drug administration on day 0: intratumoral; for first day of statistically significant difference vs vehicle-treated tumors: intratumoral 20 μg on days 0, 3, 6, 10, 14, two-way ANOVA, Tukey; for persistence of antitumor efficacy after the final dose: intratumoral injection, paclitaxel-resistant tumor; for tumor growth following the first drug administration on day 0: 20 μg 21 or 26, 40 μg paclitaxel
Initial dose tolerance = format: in vivo, mice; settings: systemic (ip), drug-sensitive or -resistant xenograft models
[3] = compared to 3; cited from earlier work
[4] = plasma / in vivo; cited from earlier work
[5] = Hydrolytic stability in aqueous solution; format: physicochemical; settings: 10 mg in 1:1 EtOH-PBS, 36 h, room temperature
Summary of the method: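 Test compound stirred in 1× PBS–EtOH; the mixture was then vacuum-dried and extracted with CH3CN. The hydrolysis product was isolated by semipreparative C18 HPLC eluted with 60−100% CH3CN/H2O containing 0.1% formic acid. Isolated yield was the read-out.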

[6] = molecular target: T1, purified porcine brain tubulin; settings: cited from earlier work
[7] = aqueous conditions; cited from earlier work
[8] = test system: NCI/ADR-RES drug-resistant xenograft; settings: systemic administration; no reference given; cited from earlier work
[9] = test system: HeLa cervical cancer cell line; settings: cited from earlier work

T1 sequence (P02554 whole entry): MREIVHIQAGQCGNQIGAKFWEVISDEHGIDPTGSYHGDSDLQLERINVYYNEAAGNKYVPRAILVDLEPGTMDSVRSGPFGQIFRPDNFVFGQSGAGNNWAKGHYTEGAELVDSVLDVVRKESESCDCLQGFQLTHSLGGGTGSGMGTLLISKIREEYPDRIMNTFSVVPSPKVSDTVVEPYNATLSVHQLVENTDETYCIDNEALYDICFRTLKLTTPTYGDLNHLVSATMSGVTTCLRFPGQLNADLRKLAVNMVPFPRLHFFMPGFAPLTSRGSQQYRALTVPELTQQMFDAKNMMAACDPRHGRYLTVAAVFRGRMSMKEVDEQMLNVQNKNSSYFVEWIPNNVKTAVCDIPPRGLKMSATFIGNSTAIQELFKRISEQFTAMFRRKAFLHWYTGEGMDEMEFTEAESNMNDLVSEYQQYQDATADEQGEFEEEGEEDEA
T1 sequence (P02550 whole entry partner): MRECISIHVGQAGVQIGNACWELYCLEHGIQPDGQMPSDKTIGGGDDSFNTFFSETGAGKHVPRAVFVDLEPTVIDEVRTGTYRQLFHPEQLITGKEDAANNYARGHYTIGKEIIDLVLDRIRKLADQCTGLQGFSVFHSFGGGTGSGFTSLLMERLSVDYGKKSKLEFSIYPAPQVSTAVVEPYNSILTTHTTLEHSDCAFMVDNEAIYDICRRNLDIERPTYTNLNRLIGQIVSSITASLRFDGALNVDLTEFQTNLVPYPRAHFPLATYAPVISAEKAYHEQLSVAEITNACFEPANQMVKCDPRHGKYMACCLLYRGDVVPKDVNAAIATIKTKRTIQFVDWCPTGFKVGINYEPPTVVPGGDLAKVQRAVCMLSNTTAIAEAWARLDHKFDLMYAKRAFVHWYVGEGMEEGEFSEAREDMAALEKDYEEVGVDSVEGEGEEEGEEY

SMILES: CC(=O)O[C@H]1[C@H]2[C@H]([C@@H]3[C@@H](OC(=O)CC(C)C)[C@@H]4[C@H]([C@H](C)[C@H]5O[C@]56OC(=O)[C@@](C)(O)[C@]46C)[C@@]3(C)[C@H]1OC(C)=O)[C@@H](O)C(=O)[C@H]1C[C@@H]3O[C@@H]3[C@H](OC(C)=O)[C@]21C [Compound 21]
- extent of tubulin polymerization compared with 4 [1]: greater extent of tubulin polymerization than equivalent concentrations of 4
- first day on which a tumor reached 1,500 mm^3 ([2]; 31 days after the final dose, intratumoral 20 μg): 45 days
- days with statistically significant effects vs paclitaxel-treated tumors [2]: 12 to 14 days
- first day of statistically significant difference vs vehicle-treated tumors [2]: 10 days
- persistence of antitumor efficacy after the final dose [2]: at least 30 days
- tumor growth following the first drug administration on day 0 [2]: abruptly slowed
- antitumor effects during MTD evaluations (Initial dose tolerance): lack of observable antitumor effects

SMILES: CC(=O)O[C@H]1[C@H]2[C@H]([C@@H]3[C@@H](O)[C@@H]4[C@H]([C@H](C)[C@H]5O[C@]56OC(=O)[C@@](C)(O)[C@]46C)[C@@]3(C)[C@H]1OC(C)=O)[C@@H](O)C(=O)[C@H]1C[C@@H]3O[C@@H]3[C@H](OC(C)=O)[C@]21C [Compound 4, taccalonolide AJ]
- microsomal clearance [3]: higher microsomal clearance; also recorded: increased rate of microsomal clearance as compared to 3
- half-life [4]: lower in vivo half-life; also recorded: shorter plasma half-life

SMILES: CC(=O)O[C@H]1[C@H]2[C@H]([C@@H]3[C@@H](OC(=O)c4ccc5c(c4)C(=O)c4ccccc4C5=O)[C@@H]4[C@H]([C@H](C)[C@H]5O[C@]56OC(=O)[C@@](C)(O)[C@]46C)[C@@]3(C)[C@H]1OC(C)=O)[C@@H](O)C(=O)[C@H]1C[C@@H]3O[C@@H]3[C@H](OC(C)=O)[C@]21C [Compound 24]
- hydrolysis to 4, yield [5]: 67.4% and 67%

SMILES: CC(=O)O[C@H]1[C@H]2[C@H]([C@@H]3[C@@H](OC(=O)C(C)C)[C@@H]4[C@H]([C@H](C)[C@H]5O[C@]56OC(=O)[C@@](C)(O)[C@]46C)[C@@]3(C)[C@H]1OC(C)=O)[C@@H](O)C(=O)[C@H]1C[C@@H]3O[C@@H]3[C@H](OC(C)=O)[C@]21C [Compound 20]
- extent of tubulin polymerization compared with 4 [1]: comparable levels of tubulin polymerization compared to an equivalent concentration of 4
- antitumor effects during MTD evaluations (Initial dose tolerance): lack of observable antitumor effects

SMILES: CC(=O)O[C@H]1[C@H]2[C@H]([C@@H]3[C@@H](O)[C@@H]4[C@H]([C@H](C)[C@H]5O[C@]56OC(=O)[C@@](C)(O)[C@]46C)[C@@]3(C)[C@H]1OC(C)=O)[C@@H](OC(=O)CC(C)C)C(=O)[C@H]1C[C@@H]3O[C@@H]3[C@H](OC(C)=O)[C@]21C [Compound 26]
- extent of tubulin polymerization compared with 4 [1]: greater extent of tubulin polymerization than equivalent concentrations of 4
- growth of tumors with smaller initial volumes (130 – 233 mm^3) ([2]; four tumors, intratumoral 20 μg): did not increase in size even by day 54
- days with statistically significant effects vs paclitaxel-treated tumors [2]: 12 to 14 days
- first day of statistically significant difference vs vehicle-treated tumors [2]: 12 days
- persistence of antitumor efficacy after the final dose [2]: at least 30 days
- tumor growth following the first drug administration on day 0 [2]: abruptly slowed
- antitumor effects during MTD evaluations (Initial dose tolerance): lack of observable antitumor effects

SMILES: CC(=O)O[C@H]1[C@H]2[C@H]([C@@H]3[C@@H](O)[C@@H]4[C@H]([C@H](C)[C@H]5O[C@]56OC(=O)[C@@](C)(O)[C@]46C)[C@@]3(C)[C@H]1OC(C)=O)[C@@H](OC(=O)C(C)(C)C)C(=O)[C@H]1C[C@@H]3O[C@@H]3[C@H](OC(C)=O)[C@]21C [Compound 27]
- extent of tubulin polymerization compared with 4 [1]: comparable levels of tubulin polymerization compared to an equivalent concentration of 4

SMILES: CC(=O)O[C@H]1C(=O)[C@@]2(C)[C@H]([C@H](OC(=O)c3ccccc3)[C@]3(O)C[C@H](OC(=O)[C@H](O)[C@@H](NC(=O)c4ccccc4)c4ccccc4)C(C)=C1C3(C)C)[C@]1(OC(C)=O)CO[C@@H]1C[C@@H]2O [paclitaxel, reference compound]
- tumor growth rate compared with vehicle up to day 14 ([2]; intratumoral 40 μg): not different statistically
- tumor growth following the first drug administration on day 0 [2]: unaffected

SMILES: CC(=O)O[C@H]1[C@H]2[C@H]([C@@H]3[C@@H](OC(=O)C4CC4)[C@@H]4[C@H]([C@H](C)[C@H]5O[C@]56OC(=O)[C@@](C)(O)[C@]46C)[C@@]3(C)[C@H]1OC(C)=O)[C@@H](O)C(=O)[C@H]1C[C@@H]3O[C@@H]3[C@H](OC(C)=O)[C@]21C [Compound 19]
- extent of tubulin polymerization compared with 4 [1]: comparable levels of tubulin polymerization compared to an equivalent concentration of 4
- antitumor effects during MTD evaluations (Initial dose tolerance): lack of observable antitumor effects

SMILES: CC(=O)O[C@H]1[C@H]2[C@H]([C@@H]3[C@@H](OC(=O)C(C)(C)C)[C@@H]4[C@H]([C@H](C)[C@H]5O[C@]56OC(=O)[C@@](C)(O)[C@]46C)[C@@]3(C)[C@H]1OC(C)=O)[C@@H](O)C(=O)[C@H]1C[C@@H]3O[C@@H]3[C@H](OC(C)=O)[C@]21C [Compound 22]
- antitumor effects during MTD evaluations (Initial dose tolerance): lack of observable antitumor effects

SMILES: CC(=O)O[C@@H]1[C@H]2[C@H]3[C@H]([C@H](OC(C)=O)[C@H](OC(C)=O)[C@]2(C)[C@H]2[C@H](C)[C@H]4O[C@]45OC(=O)[C@@](C)(O)[C@]5(C)[C@H]12)[C@]1(C)[C@H](C[C@@H]2O[C@@H]2[C@@H]1OC(C)=O)C(=O)[C@@H]3O [Compound 3, taccalonolide AF]
- effect on polymerization of purified tubulin [6]: directly stimulates the polymerization of purified tubulin
- hydrolysis of C-15 acetoxy group [7]: readily hydrolyzed to generate 4 under aqueous conditions
- efficacy in the taxane-resistant model [8]: has efficacy in this taxane-resistant model with systemic administration
- potency relative to 1 [9]: over 200 fold
